The text below walks through data of ChEMBL document CHEMBL3813618, “Polyhalogenated Indoles from the Red Alga Rhodophyllis membranacea: The First Isolation of Bromo-Chloro-Iodo Secondary Metabolites” (J Nat Prod, 2016).

Some results are limits rather than exact numbers.

One experiment deals with Saccharomyces cerevisiae. Description: Antifungal activity against Saccharomyces cerevisiae BY4741 assessed as growth inhibition. The format is functional. In outline: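 Wild-type strain BY4741 grown in liquid synthetic complete medium with compound; cell density read at A600. Concentration giving 50% growth inhibition determined relative to untreated controls.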
A short description of experiment [1]: Cytotoxicity against human HL60 cells assessed as cell growth inhibition after 48 hrs by MTT assay. Conditions: HL-60, 48 h. Format: functional, cell-based. In outline:
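Cell proliferation MTT assay, 48 h exposure of HL-60 promyelocytic leukemia cells to compound at various concentrations; dose-response generated relative to untreated HL-60 control cells. n = 1 or 2 independent experiments, duplicate wells per experiment.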
(In general: Tetrazolium dyes change colour on reduction, which living cells bring about.)

In general, IC50 refers to the point on the concentration scale where inhibition reaches its midpoint. As to `O=C1Nc2cccc(Cl)c2C1=O`, the IC50 with Saccharomyces cerevisiae is above 61 µM.

With `Clc1[nH]c2c(Br)c(I)ccc2c1Cl`, the IC50 in experiment [1] is 49 µM; in the experiment with Saccharomyces cerevisiae it was 39 µM.

In the case of `Clc1[nH]c2c(Br)ccc(Br)c2c1Cl`, the IC50 in experiment [1] was 28 µM; in the experiment on Saccharomyces cerevisiae, 23 µM.

Consider `Brc1ccc2c(Br)c(Br)[nH]c2c1Br`, for which the IC50 was 38 µM in experiment [1] and 69 µM in the experiment on Saccharomyces cerevisiae.

As for `Clc1[nH]c2c(Br)c(Br)ccc2c1Cl`, the half-maximal inhibitory concentration (IC50) amounted to 61 µM in experiment [1] and 63 µM with Saccharomyces cerevisiae.

As for `Clc1c(Br)[nH]c2c(Br)c(Br)ccc12`, the IC50 in experiment [1] is 78 µM; with Saccharomyces cerevisiae, above 83 µM.

Turning to `CC(=O)CC1(O)C(=O)Nc2cccc(Cl)c21` (stereo not drawn), the IC50 in experiment [1] is 61 µM; in the experiment with Saccharomyces cerevisiae it was above 49 µM.
